ChEMBL document CHEMBL1914443, “Inhibition of c-Kit, VEGFR-2 (KDR), and ABCG2 by analogues of OSI-930” (Bioorg Med Chem Lett, 2011)

Experiments:
[1] = molecular target: T1, Mast/stem cell growth factor receptor Kit (Homo sapiens, UniProt P10721); test: Inhibition of c-Kit using Tyr 06 peptide as substrate at 10 uM after 60 mins by Z'-LYTE assay
[2] = molecular target: Platelet-derived growth factor receptor alpha (Homo sapiens) (UniProt P16234); test: Inhibition of PDGFRalpha using Tyr 04 peptide as substrate at 10 uM after 60 mins by Z'-LYTE assay
Platelet-derived growth factor receptor alpha (Homo sapiens), sequence (P16234 whole entry): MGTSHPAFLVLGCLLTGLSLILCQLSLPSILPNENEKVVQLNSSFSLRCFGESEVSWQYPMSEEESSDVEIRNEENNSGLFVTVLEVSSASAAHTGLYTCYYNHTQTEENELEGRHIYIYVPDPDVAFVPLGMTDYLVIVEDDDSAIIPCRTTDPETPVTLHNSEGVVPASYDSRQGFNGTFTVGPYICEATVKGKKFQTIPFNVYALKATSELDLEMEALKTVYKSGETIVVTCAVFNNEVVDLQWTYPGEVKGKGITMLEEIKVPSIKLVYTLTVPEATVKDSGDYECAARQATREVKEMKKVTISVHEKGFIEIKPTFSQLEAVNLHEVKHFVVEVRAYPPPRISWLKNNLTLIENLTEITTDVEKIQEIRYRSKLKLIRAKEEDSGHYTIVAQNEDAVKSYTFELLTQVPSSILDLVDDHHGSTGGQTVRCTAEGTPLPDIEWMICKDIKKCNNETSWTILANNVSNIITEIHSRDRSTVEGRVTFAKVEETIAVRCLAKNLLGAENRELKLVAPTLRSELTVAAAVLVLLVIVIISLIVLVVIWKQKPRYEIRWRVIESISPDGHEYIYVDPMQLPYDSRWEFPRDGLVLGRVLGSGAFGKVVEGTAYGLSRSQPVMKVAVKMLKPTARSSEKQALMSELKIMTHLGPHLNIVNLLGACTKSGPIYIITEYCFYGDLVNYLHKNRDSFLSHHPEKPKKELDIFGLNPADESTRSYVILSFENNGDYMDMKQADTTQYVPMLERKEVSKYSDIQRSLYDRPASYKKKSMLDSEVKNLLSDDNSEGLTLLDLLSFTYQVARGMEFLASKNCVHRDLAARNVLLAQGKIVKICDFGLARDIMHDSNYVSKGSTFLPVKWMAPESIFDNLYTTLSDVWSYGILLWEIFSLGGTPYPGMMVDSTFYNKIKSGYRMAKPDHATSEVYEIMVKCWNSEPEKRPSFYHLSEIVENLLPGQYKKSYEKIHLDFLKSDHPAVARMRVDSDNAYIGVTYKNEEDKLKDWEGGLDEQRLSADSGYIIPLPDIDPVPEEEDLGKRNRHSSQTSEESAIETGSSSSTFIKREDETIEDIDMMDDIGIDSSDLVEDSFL

[3] = molecular target: Platelet-derived growth factor receptor beta (Homo sapiens) (UniProt P09619); test: Inhibition of PDGFRbeta using Tyr 04 peptide as substrate at 10 uM after 60 mins by Z'-LYTE assay
[4] = molecular target: Receptor-type tyrosine-protein kinase FLT3 (Homo sapiens) (UniProt P36888); test: Inhibition of Flt3 using Tyr 02 peptide as substrate at 10 uM after 60 mins by Z'-LYTE assay
Receptor-type tyrosine-protein kinase FLT3 (Homo sapiens), sequence (P36888 whole entry): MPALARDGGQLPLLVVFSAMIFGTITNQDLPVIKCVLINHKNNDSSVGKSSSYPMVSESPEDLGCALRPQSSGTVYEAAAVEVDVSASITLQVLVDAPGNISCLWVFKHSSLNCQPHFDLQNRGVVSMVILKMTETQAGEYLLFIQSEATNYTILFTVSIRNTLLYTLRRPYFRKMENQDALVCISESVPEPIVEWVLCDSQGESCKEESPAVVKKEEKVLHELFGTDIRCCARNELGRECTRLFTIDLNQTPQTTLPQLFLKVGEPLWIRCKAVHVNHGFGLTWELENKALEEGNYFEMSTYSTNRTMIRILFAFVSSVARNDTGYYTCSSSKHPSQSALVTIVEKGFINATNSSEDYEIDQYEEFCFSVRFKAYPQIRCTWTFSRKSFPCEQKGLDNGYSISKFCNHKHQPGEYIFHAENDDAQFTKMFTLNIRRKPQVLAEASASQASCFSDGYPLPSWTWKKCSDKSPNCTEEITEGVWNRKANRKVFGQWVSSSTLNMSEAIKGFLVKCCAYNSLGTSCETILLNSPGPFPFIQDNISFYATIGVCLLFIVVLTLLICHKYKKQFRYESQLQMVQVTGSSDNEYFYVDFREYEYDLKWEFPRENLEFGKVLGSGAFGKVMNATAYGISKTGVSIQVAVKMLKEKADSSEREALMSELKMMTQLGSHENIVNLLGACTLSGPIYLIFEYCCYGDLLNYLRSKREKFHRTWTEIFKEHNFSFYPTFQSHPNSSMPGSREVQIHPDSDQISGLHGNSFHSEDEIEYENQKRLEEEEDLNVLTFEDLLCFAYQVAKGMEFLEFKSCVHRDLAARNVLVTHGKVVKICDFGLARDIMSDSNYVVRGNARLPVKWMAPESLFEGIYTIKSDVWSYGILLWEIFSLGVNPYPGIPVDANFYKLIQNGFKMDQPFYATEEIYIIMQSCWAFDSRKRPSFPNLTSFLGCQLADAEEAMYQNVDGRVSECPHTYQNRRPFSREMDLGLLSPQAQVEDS

[5] = molecular target: T2, Vascular endothelial growth factor receptor 2 (Homo sapiens, UniProt P35968); test: Inhibition of KDR using Tyr 01 peptide as substrate at 10 uM after 60 mins by Z'-LYTE assay
T2 sequence (P35968 whole entry): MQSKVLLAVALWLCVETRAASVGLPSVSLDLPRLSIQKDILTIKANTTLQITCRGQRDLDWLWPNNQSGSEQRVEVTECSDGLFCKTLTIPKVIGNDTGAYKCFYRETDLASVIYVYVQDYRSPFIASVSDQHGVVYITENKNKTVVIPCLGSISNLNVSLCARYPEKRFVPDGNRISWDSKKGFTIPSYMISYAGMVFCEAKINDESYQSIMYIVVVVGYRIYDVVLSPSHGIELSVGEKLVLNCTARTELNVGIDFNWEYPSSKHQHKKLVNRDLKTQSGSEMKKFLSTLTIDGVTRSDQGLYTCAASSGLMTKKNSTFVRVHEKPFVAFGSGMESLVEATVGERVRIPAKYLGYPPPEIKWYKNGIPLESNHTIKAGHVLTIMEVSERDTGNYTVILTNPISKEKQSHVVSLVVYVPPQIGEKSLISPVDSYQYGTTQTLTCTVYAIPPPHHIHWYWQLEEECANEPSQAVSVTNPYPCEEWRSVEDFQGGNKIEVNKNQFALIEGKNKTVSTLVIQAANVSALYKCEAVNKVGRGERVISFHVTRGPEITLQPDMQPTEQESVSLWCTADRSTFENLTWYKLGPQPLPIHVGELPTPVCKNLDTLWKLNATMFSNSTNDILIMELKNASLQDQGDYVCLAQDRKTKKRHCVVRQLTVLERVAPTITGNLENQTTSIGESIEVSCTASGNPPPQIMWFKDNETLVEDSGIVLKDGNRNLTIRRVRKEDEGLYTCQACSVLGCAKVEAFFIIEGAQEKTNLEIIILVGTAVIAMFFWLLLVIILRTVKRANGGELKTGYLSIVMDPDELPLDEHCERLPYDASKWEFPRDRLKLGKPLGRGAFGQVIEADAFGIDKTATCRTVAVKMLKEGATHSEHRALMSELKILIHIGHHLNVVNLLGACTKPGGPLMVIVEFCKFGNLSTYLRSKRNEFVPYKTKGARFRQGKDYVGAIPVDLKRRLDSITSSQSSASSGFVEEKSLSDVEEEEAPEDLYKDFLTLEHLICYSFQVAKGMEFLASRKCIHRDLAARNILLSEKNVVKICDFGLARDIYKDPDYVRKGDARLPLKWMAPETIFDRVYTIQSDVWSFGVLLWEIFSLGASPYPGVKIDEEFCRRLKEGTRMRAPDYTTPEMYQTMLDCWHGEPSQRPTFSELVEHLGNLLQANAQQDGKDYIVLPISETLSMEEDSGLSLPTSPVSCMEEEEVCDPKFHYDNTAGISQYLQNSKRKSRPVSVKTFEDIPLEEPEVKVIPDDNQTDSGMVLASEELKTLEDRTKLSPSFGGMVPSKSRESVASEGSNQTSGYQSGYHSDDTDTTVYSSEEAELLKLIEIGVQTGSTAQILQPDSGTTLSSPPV

[6] = molecular target: Vascular endothelial growth factor receptor 1 (Homo sapiens) (UniProt P17948); test: Inhibition of VEGFR1 using Tyr 04 peptide as substrate at 10 uM after 60 mins by Z'-LYTE assay
[7] = molecular target: Vascular endothelial growth factor receptor 3 (Homo sapiens) (UniProt P35916); test: Inhibition of VEGFR3 using Tyr 04 peptide as substrate at 10 uM after 60 mins by Z'-LYTE assay
Vascular endothelial growth factor receptor 3 (Homo sapiens), sequence (P35916 whole entry): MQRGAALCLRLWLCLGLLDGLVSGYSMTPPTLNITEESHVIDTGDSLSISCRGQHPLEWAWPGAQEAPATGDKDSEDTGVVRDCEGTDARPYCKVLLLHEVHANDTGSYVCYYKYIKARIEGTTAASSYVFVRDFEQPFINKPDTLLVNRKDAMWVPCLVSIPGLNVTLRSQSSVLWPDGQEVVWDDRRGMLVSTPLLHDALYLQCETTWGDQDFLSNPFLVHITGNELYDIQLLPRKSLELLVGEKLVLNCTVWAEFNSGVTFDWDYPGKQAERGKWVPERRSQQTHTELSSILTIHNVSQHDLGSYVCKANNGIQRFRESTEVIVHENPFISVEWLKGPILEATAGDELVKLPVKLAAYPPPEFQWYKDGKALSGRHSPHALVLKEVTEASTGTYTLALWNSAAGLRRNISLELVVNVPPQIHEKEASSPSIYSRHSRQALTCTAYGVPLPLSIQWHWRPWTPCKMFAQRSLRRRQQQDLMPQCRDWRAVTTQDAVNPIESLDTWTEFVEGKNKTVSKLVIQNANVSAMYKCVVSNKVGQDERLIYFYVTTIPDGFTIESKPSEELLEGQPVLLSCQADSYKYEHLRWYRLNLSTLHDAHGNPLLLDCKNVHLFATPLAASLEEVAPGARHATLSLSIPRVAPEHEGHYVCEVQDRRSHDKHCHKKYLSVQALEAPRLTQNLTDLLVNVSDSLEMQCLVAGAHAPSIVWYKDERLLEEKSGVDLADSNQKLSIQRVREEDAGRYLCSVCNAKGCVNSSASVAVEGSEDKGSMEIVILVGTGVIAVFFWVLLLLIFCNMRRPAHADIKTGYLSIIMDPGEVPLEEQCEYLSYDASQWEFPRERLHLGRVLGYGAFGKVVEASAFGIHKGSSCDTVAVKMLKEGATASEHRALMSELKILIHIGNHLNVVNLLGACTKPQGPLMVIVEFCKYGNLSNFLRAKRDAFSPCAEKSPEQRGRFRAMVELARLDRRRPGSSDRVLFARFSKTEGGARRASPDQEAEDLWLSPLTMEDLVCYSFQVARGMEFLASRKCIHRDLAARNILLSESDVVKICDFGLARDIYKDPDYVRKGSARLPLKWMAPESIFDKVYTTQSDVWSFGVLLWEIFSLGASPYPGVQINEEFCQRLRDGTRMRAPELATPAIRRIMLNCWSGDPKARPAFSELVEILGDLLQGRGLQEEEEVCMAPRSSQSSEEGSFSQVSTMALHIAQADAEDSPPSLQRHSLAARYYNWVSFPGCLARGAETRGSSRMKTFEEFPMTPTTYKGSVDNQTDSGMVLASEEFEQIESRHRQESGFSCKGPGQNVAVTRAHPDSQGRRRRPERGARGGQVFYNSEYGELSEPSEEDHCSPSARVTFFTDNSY

[8] = molecular target: Angiopoietin-1 receptor (Homo sapiens) (UniProt Q02763); test: Inhibition of Tie-2 using Tyr 05 peptide as substrate at 10 uM after 60 mins by Z'-LYTE assay
[9] = molecular target: Platelet-derived growth factor receptor alpha (Homo sapiens) (UniProt P16234); test: Inhibition of PDGFRalpha using Tyr 04 peptide as substrate at 1 uM after 60 mins by Z'-LYTE assay
[10] = molecular target: T1, Mast/stem cell growth factor receptor Kit; test: Inhibition of c-Kit using Tyr 06 peptide as substrate at 1 uM after 60 mins by Z'-LYTE assay
[11] = molecular target: Platelet-derived growth factor receptor beta (Homo sapiens) (UniProt P09619); test: Inhibition of PDGFRbeta using Tyr 04 peptide as substrate at 1 uM after 60 mins by Z'-LYTE assay
[12] = molecular target: Receptor-type tyrosine-protein kinase FLT3 (Homo sapiens) (UniProt P36888); test: Inhibition of Flt3 using Tyr 02 peptide as substrate at 1 uM after 60 mins by Z'-LYTE assay
[13] = molecular target: T2, Vascular endothelial growth factor receptor 2; test: Inhibition of KDR using Tyr 01 peptide as substrate at 1 uM after 60 mins by Z'-LYTE assay
[14] = molecular target: Vascular endothelial growth factor receptor 1 (Homo sapiens) (UniProt P17948); test: Inhibition of VEGFR1 using Tyr 04 peptide as substrate at 1 uM after 60 mins by Z'-LYTE assay
[15] = molecular target: Vascular endothelial growth factor receptor 3 (Homo sapiens) (UniProt P35916); test: Inhibition of VEGFR3 using Tyr 04 peptide as substrate at 1 uM after 60 mins by Z'-LYTE assay
[16] = molecular target: Angiopoietin-1 receptor (Homo sapiens) (UniProt Q02763); test: Inhibition of Tie-2 using Tyr 05 peptide as substrate at 1 uM after 60 mins by Z'-LYTE assay
[17] = molecular target: T3, ABCG2 (Homo sapiens, UniProt Q9UNQ0); test: Inhibition of ATP-dependent ABCG2 pump assessed as ratio of compound IC50 for HEK/ABCG2-482-R2 cells to IC50 for HEK293/pcDNA3.1 cells after 72 hrs by MTT assay; settings: HEK/ABCG2-482-R2 cells versus HEK293/pcDNA3.1 cells, read-out: Ratio IC50
T3 sequence (Q9UNQ0 whole entry): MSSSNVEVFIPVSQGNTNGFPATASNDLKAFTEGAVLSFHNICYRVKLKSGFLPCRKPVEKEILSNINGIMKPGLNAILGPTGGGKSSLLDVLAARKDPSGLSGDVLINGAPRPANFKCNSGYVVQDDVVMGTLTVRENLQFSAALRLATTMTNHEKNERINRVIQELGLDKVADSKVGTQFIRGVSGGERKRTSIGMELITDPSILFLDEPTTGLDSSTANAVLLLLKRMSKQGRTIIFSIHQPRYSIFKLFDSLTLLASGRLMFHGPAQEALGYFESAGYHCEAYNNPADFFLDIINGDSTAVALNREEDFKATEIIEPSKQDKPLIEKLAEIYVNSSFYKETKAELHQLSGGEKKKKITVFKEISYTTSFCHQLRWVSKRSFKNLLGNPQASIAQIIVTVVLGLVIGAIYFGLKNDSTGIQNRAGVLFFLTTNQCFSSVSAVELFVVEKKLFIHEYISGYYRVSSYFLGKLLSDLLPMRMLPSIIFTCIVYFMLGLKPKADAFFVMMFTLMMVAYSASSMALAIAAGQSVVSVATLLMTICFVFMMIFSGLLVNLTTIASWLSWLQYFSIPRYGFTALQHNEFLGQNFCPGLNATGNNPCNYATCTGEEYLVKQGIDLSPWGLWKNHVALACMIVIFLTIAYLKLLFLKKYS
In short: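 Fold-resistance was calculated as mitoxantrone IC50 in HEK/ABCG2-482-R2 (wild-type ABCG2-transfected) cells divided by mitoxantrone IC50 in HEK293/pcDNA3 parental cells, with or without analogue at 10 μM. FTC at 2.5 μM served as the reference. Cell survival was measured by MTT. Results are means ± SD of at least three independent experiments, each run in triplicate.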

Compound | inhibition [1] | inhibition [2] | inhibition [3] | inhibition [4] | inhibition [5] | inhibition [6] | inhibition [7] | inhibition [8] | inhibition [9] | inhibition [10] | inhibition [11] | inhibition [12] | inhibition [13] | inhibition [14] | inhibition [15] | inhibition [16] | selectivity ratio at 72 h [17]
Nc1ccccc1CNc1ccsc1C(=O)Nc1ccc(OC(F)(F)F)cc1 | < 40% | < 40% | < 40% | < 40% | < 40% | < 40% | < 40% | < 40% | < 40% | < 40% | < 40% | < 40% | < 40% | < 40% | < 40% | < 40% | 
O=C(Nc1ccc(OC(F)(F)F)cc1)c1sccc1NCc1cccc([N+](=O)[O-])c1 | < 40% | < 40% | < 40% | < 40% | < 40% | < 40% | < 40% | < 40% | < 40% | < 40% | < 40% | < 40% | < 40% | < 40% | < 40% | < 40% | 
O=C(Nc1ccc(OC(F)(F)F)cc1)c1sccc1NCc1cccc(N=C=S)c1 | < 40% | < 40% | < 40% | < 40% | < 40% | < 40% | < 40% | < 40% | < 40% | < 40% | < 40% | < 40% | < 40% | < 40% | < 40% | < 40% | 
O=C(CBr)Nc1cccc(CN2C(=O)CN(c3ccc(OC(F)(F)F)cc3)C(=O)c3sccc32)c1 | 41% |  |  |  | < 40% |  |  |  |  | < 40% |  |  | < 40% |  |  |  | 
CC(=O)Nc1ccccc1CNc1ccsc1C(=O)Nc1ccc(OC(F)(F)F)cc1 | < 40% | < 40% | < 40% | < 40% | < 40% | < 40% | < 40% | < 40% | < 40% | < 40% | < 40% | < 40% | < 40% | < 40% | < 40% | < 40% | 
Nc1cnccc1CNc1ccsc1C(=O)Nc1ccc(OC(F)(F)F)cc1 | 91% |  | 47% | 41% | 88% |  | 41% |  |  | 57% |  |  | 50% |  |  |  | 
O=C1c2c(O)ccc(O)c2C(=O)c2c(NCCNCCO)ccc(NCCNCCO)c21 [MITOXANTRONE] |  |  |  |  |  |  |  |  |  |  |  |  |  |  |  |  | 15.3
CC(=O)Nc1cccc(CNc2ccsc2C(=O)Nc2ccc(OC(F)(F)F)cc2)c1 | 58% |  |  |  | < 40% |  |  |  |  | < 40% |  |  | < 40% |  |  |  | 
Nc1cccc(CNc2ccsc2C(=O)Nc2ccc(OC(F)(F)F)cc2)c1 | < 40% | < 40% | < 40% | < 40% | < 40% | < 40% | < 40% | < 40% | < 40% | < 40% | < 40% | < 40% | < 40% | < 40% | < 40% | < 40% | 
CC(=O)Nc1ccc(CNc2ccsc2C(=O)Nc2ccc(OC(F)(F)F)cc2)cc1 | < 40% | < 40% | < 40% | < 40% | < 40% | < 40% | < 40% | < 40% | < 40% | < 40% | < 40% | < 40% | < 40% | < 40% | < 40% | < 40% | 
O=C(Nc1ccc(OC(F)(F)F)cc1)c1sccc1NCc1ccncc1[N+](=O)[O-] | 80% |  |  |  | < 40% |  |  |  |  | < 40% |  |  | < 40% |  |  |  | 
O=C(Nc1ccc(OC(F)(F)F)cc1)c1sccc1NCc1ccc(N=C=S)cc1 | < 40% | < 40% | < 40% | < 40% | < 40% | < 40% | < 40% | < 40% | < 40% | < 40% | < 40% | < 40% | < 40% | < 40% | < 40% | < 40% | 

Second part, led by results:

inhibition [1] | inhibition [2] | inhibition [3] | inhibition [4] | inhibition [5] | inhibition [6] | inhibition [7] | inhibition [8] | inhibition [9] | inhibition [10] | inhibition [11] | inhibition [12] | inhibition [13] | inhibition [14] | inhibition [15] | inhibition [16] | Compound | selectivity ratio at 72 h [17]
< 40% | < 40% | < 40% | < 40% | < 40% | < 40% | < 40% | < 40% | < 40% | < 40% | < 40% | < 40% | < 40% | < 40% | < 40% | < 40% | Nc1ccc(CNc2ccsc2C(=O)Nc2ccc(OC(F)(F)F)cc2)cc1 | 
< 40% | < 40% | < 40% | < 40% | < 40% | < 40% | < 40% | < 40% | < 40% | < 40% | < 40% | < 40% | < 40% | < 40% | < 40% | < 40% | O=C(Nc1ccc(OC(F)(F)F)cc1)c1sccc1NCc1ccccc1N=C=S | 
68% |  | 44% |  | 54% |  |  |  |  | < 40% |  |  | < 40% |  |  |  | O=C(Nc1ccc(OC(F)(F)F)cc1)c1sccc1NCc1ccc(O)cc1 | 
< 40% | < 40% | < 40% | < 40% | < 40% | < 40% | < 40% | < 40% | < 40% | < 40% | < 40% | < 40% | < 40% | < 40% | < 40% | < 40% | O=C(Nc1ccc(OC(F)(F)F)cc1)c1sccc1NCc1ccc([N+](=O)[O-])cc1 | 
102% |  |  |  | 101% |  |  |  |  | 81% |  |  | 101% |  |  |  | CC(=O)Nc1cc(CNc2ccsc2C(=O)Nc2ccc(OC(F)(F)F)cc2)ccn1 | 
< 40% | < 40% | < 40% | < 40% | < 40% | < 40% | < 40% | < 40% | < 40% | < 40% | < 40% | < 40% | < 40% | < 40% | < 40% | < 40% | O=C(Nc1ccc(OC(F)(F)F)cc1)c1sccc1NCc1ccccc1[N+](=O)[O-] | 
